In ChEMBL document CHEMBL4311956, “A Qualified Success: Discovery of a New Series of ATAD2 Bromodomain Inhibitors with a Novel Binding Mode Using High-Throughput Screening and Hit Qualification” (J Med Chem, 2019):
Each block holds one compound with its values, some of them ahead of it. Active and inactive are the calls of the source.

Experiments:
[1] = target: T1, ATPase family AAA domain-containing protein 2 (Homo sapiens, UniProt Q6PL18); experiment: Binding affinity to human partial length ATAD2A (Q981 to R1108 residues) expressed in Escherichia coli BL21(DE3) cells after 1 hr by competitive binding assay
T1 sequence (Q6PL18 whole entry): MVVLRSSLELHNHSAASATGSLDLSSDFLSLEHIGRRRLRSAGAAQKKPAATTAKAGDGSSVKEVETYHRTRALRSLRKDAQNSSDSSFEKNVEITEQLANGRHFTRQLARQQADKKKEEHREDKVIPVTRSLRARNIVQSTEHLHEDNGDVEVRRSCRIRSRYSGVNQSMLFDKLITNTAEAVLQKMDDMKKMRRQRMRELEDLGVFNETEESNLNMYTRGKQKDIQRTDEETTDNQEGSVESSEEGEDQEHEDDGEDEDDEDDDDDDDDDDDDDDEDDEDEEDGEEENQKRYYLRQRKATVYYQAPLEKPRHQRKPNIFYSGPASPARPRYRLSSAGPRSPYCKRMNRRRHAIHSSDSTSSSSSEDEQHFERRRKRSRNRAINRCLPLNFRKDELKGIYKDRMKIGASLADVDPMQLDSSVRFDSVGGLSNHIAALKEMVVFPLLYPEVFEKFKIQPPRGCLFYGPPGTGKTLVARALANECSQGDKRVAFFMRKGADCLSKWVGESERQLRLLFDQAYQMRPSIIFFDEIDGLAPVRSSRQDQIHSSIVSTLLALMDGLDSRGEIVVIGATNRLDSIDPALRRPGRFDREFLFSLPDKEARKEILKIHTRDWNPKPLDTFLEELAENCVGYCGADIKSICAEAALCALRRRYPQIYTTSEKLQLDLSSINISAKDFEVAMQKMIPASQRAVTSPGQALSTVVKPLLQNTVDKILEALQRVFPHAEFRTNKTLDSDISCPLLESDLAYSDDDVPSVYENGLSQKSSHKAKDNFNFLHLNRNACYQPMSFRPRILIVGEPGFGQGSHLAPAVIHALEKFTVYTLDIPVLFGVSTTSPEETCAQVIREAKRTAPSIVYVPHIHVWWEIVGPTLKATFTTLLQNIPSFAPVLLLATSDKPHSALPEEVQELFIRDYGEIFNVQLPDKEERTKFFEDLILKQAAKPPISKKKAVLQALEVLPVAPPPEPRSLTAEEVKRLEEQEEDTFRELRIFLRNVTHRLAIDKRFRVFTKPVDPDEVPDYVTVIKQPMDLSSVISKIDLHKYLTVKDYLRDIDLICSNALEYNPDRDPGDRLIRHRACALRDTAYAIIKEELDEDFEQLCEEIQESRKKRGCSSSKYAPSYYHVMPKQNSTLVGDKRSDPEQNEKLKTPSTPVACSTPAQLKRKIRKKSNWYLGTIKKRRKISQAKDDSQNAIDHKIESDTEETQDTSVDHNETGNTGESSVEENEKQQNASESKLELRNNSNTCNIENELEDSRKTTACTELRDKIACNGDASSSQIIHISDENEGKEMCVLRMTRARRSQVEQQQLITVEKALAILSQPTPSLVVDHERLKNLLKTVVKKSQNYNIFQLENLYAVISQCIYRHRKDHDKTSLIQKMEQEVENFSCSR

[2] = target: T2, ATPase family AAA domain-containing protein 2 (Homo sapiens) (UniProt Q6PL18); experiment: Binding affinity to 15N-labelled ATAD2 (981 to 1108 residues) (unknown origin) at 100 uM by 1H-15N HSQC NMR analysis
T2 sequence (whole entry): T1 sequence (Q6PL18 whole entry)
Procedure, shortened: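 15N–1H HSQC spectra of labelled ATAD2 bromodomain recorded with and without compound at 100 μM. Binding is judged from spectral changes.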

[3] = target: T1, ATPase family AAA domain-containing protein 2; experiment: Displacement of biotinylated H4 peptide from His6/FLAG-tagged TEV fused ATAD2 bromodomain (950 to 1148 residues) (unknown origin) expressed in Escherichia coli BL21(DE3) cells after 30 mins by TR-FRET assay
Procedure, shortened: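 TR-FRET acetylated-peptide displacement assay using 6H-Flag-tev ATAD2(950–1148). Used for the HTS: single-concentration primary screen with digital plate-pattern correction, then replated duplicate retest and dose–response. A curve-fit cutoff of IC50 > 30 μM applies.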

[4] = target: T2, ATPase family AAA domain-containing protein 2 (Homo sapiens); experiment: Displacement of SGRG-K(Ac)-GG-K(Ac)-GLG-K(Ac)-GGAKRHRKV-biotin) from His6/FLAG-tagged TEV fused ATAD2 bromodomain (981 to 1121 residues) (unknown origin) expressed in Escherichia coli BL21(DE3) cells up to 10 uM after 30 mins by TR-FRET assay
[5] = target: T1, ATPase family AAA domain-containing protein 2; experiment: Displacement of Alexa Fluor 488 labelled ligand from ATAD2 bromodomain (981 to 1121 residues) (unknown origin) expressed in Escherichia coli BL21(DE3) cells after 30 mins by TR-FRET assay
[6] = target: Bromodomain-containing protein 4 (Homo sapiens, UniProt O60885, Y390A); experiment: Displacement of Alexa Fluor 647 labelled ligand from His6-tagged BRD4 BD1 (1 to 477 residues)/BD2 Y390A mutant (unknown origin) after 30 mins by TR-FRET assay
Procedure, shortened: (§1)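 BET selectivity by TR-FRET fluoroligand displacement. Uses tandem BET bromodomain constructs carrying a mutation in the non-assayed bromodomain.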

[7] = target: Bromodomain-containing protein 4 (Homo sapiens, UniProt O60885, Y97A); experiment: Displacement of Alexa Fluor 647 labelled ligand from His6-tagged BRD4 BD2 (1 to 477 residues)/BD1 Y97A mutant (unknown origin) after 30 mins by TR-FRET assay; procedure, shortened: as §1

Kd [1]: 44 µM
Compound: CCOC(=O)Nc1cc(-c2ccc(C)c(NS(C)(=O)=O)c2)nn2c(C)nnc12

Activity [2]: inactive
IC50 [3]: 0.03 µM
Activity [4]: inactive
Compound: CN1CCN(c2nc(C(=O)c3ccccc3)c3cnn(C)c3n2)CC1

IC50 [5]: 0.631 µM
IC50 [6]: > 50.1 µM
IC50 [7]: 31.6 µM
Compound: CC1CCCN(S(=O)(=O)c2cc(NC(=O)CN3C(=O)CNC3=O)ccc2Br)C1 (configuration not stated)
